We go through 13 compounds from ChEMBL document CHEMBL4049428, “Exploring Derivatives of Quinazoline Alkaloid l-Vasicine as Cap Groups in the Design and Biological Mechanistic Evaluation of Novel Antitumor Histone Deacetylase Inhibitors” (J Med Chem, 2017).

For assay [1], the species on record is Homo sapiens. The experiment in a line: Inhibition of HDAC in human HeLa nuclear extract up to 2 uM using Boc-Lys(Ac)-AMC as substrate measured after 30 mins by fluorometric analysis.
Assay [2] has as its system COLO 205. The experiment in a line: Cytotoxicity against human COLO205 cells assessed as growth inhibition at 10 uM after 48 hrs by MTT assay. It counts as functional. As to conditions: COLO 205, 48 h, read-out: GI. In outline: (§1)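 MTT assay, 48 h exposure; adherent lines seeded 12 h and suspension lines 4 h before compound. Media: RPMI-1640/10% FCS (THP-1, HL-60, Colo-205, Caco-2, A549), DMEM/10% FCS (A549, MIAPaCa-2, MCF-7). MTT 4 h, formazan dissolved in DMSO, absorbance 570 nm. Mean ± S.D of three experiments in triplicate; SAHA 5 µM reference.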

Assay [3] deals with A549. The experiment in a line: Cytotoxicity against human A549 cells assessed as growth inhibition at 10 uM after 48 hrs by MTT assay. The assay is classed as functional. As to conditions: A549, 48 h, read-out: GI. In outline: as §1
Assay [4] concerns MOLT-4. Briefly: Cytotoxicity against human MOLT4 cells assessed as growth inhibition at 10 uM after 48 hrs by MTT assay. The assay is classed as functional. As to conditions: MOLT-4, 48 h, read-out: GI.
For assay [5], the system named is MCF7. Briefly: Cytotoxicity against human MCF7 cells assessed as growth inhibition at 10 uM after 48 hrs by MTT assay. The assay is classed as functional. As to conditions: MCF7, 48 h, read-out: GI. An outline of the steps:
as §1

Assay [6] relates to MIA PaCa-2. The experiment in a line: Cytotoxicity against human MIAPaCa2 cells assessed as growth inhibition at 10 uM after 48 hrs by MTT assay. The assay is classed as functional. As to conditions: MIA PaCa-2, 48 h, read-out: GI. An outline of the steps: as §1
The test system of assay [7] is HL-60. The experiment in a line: Cytotoxicity against human HL60 cells assessed as growth inhibition at 10 uM after 48 hrs by MTT assay. As to conditions: HL-60, 48 h, read-out: GI. It counts as functional. An outline of the steps: as §1
In assay [8] the test system is PC-3. The experiment in a line: Cytotoxicity against human PC3 cells assessed as growth inhibition at 10 uM after 48 hrs by MTT assay. It counts as functional. As to conditions: PC-3, 48 h, read-out: GI.
Assay [9] relates to THP-1. Briefly: Cytotoxicity against human THP1 cells assessed as growth inhibition at 10 uM after 48 hrs by MTT assay. The assay is classed as functional. As to conditions: THP-1, 48 h, read-out: GI. An outline of the steps:
as §1

Assay [10] concerns Caco-2. Briefly: Cytotoxicity against human Caco2 cells assessed as growth inhibition at 10 uM after 48 hrs by MTT assay. The assay is classed as functional. As to conditions: Caco-2, 48 h, read-out: GI. In outline:
as §1

Assay [11] has as its system P388. The experiment in a line: Antitumor activity against mouse P388 cells implanted in CDF1 mouse assessed as increase in median survival time at 20 mg/kg, ip administered for 9 consecutive days. The assay is classed as functional, organism-based. An outline of the steps:
(§2)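 P388 leukemia cells were harvested from 6–7-day-old ascites grown in the peritoneum of female DBA/2 mice. Female CDF1 mice (18–23 g) received 5×10^5 cells i.p. on day 0. Next day they were randomized into groups of 7 and dosed i.p. daily for 9 consecutive days; controls got 0.2 ml normal saline. Mortality was followed to day 18, with median survival time and %T/C calculated.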

Assay [12] concerns HL-60. Briefly: Induction of mitochondrial membrane potential loss in human HL60 cells assessed as intact mitochondrial membrane potential at 1 uM measured after 48 hrs by Rh123 dye-based flow cytometric analysis (reference value: 91.3%). It counts as functional. An outline of the steps: (§3)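 Cells seeded in 6-well plates 2-4 h, then 48 h with compound; Rh-123 1 µM added for the final half hour; cells centrifuged, washed twice in PBS, resuspended in PBS, and Ψm loss quantified by flow cytometry as percentage of cells.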

Assay [13] relates to MOLT-4. The experiment in a line: Induction of mitochondrial membrane potential loss in human MOLT4 cells at 1 uM measured after 48 hrs by Rh123 dye-based flow cytometric analysis (reference value: 9.6%). It counts as functional. In outline:
as §3

Assay [14] has as its system HL-60. The experiment in a line: Induction of mitochondrial membrane potential loss in human HL60 cells at 1 uM measured after 48 hrs by Rh123 dye-based flow cytometric analysis (reference value: 5.6%). The assay is classed as functional. In outline: as §3
The subject of assay [15] is MOLT-4. The experiment in a line: Induction of mitochondrial membrane potential loss in human MOLT4 cells assessed as intact mitochondrial membrane potential at 1 uM measured after 48 hrs by Rh123 dye-based flow cytometric analysis (reference value: 90.4%). The assay is classed as functional. In outline:
as §3

For assay [16], the system named is P388. Briefly: Antitumor activity against mouse P388 cells implanted in CDF1 mouse assessed as increase in median survival time at 50 mg/kg, ip administered for 9 consecutive days. The assay is classed as functional. In outline:
as §2

The subject of assay [17] is MIA PaCa-2. The experiment in a line: Cytotoxicity against human MIAPaCa2 cells assessed as growth inhibition after 48 hrs by MTT assay. The assay is classed as functional, cell-based. As to conditions: MIA PaCa-2, 48 h. In outline:
as §1

Calls of active or inactive are those of the source. No cut-off for these calls is given here.

`O=C(CCCCC(=O)N[C@@H]1CCN(Cc2ccccc2)C1)NO`: the inhibition result in [1] was “inactive”.

`O=C(CCCCCCC(=O)N[C@H]1CCN(Cc2ccccc2)C1)NO`: the inhibition result in assay [1] was “inactive”.

For the compound `O=C(CCCCCCCC(=O)N[C@H]1CCN(Cc2ccccc2)C1)NO`, the inhibition entry in [1] is “inactive”.

For the compound `O=C(CCCCCCCC(=O)Nc1ccccc1CN1CC[C@H](O)C1)NO`, the inhibition of growth at 10 µM in assay [2] is 7%; in assay [3] it was 5%; in [4], 30%; in assay [5] it was 3%; in assay [6] it was 2%; in assay [7] it was 6%. In addition, the inhibition of growth at 10 µM was determined as 12% in assay [8], 17% in assay [9] and 5% in [10]. For the same compound, in [1], the inhibition result is “Active”.

As to `O=C(CCCCC(=O)Nc1ccccc1CN1CC[C@H](O)C1)NO`, the inhibition of growth at 10 µM in [2] turned out to be 22%; in assay [3] it was 19%; in [4], 38%; in assay [5], 26%; in assay [6], 12%; in assay [7] it was 29%. In addition, the inhibition of growth at 10 µM came to 15% in assay [8], 37% in assay [9] and 31% in assay [10]. Further, the inhibition result in [1] is “Active”.

Take `O=C(CCCCC(=O)N[C@H]1CCN(Cc2ccccc2)C1)NO`: in [1], the inhibition entry was “inactive”.

`O=C(CCCC(=O)N[C@H]1CCN(Cc2ccccc2)C1)NO`: the inhibition entry in [1] is “inactive”.

As to `O=c1[nH]cc(F)c(=O)[nH]1`, the outcome in assay [11] was Active.

In the case of `O=C(CCCCCCC(=O)N[C@@H]1CCN(Cc2ccccc2)C1)NO`, the inhibition entry in [1] is “inactive”.

On to `O=C(CCCCCCCC(=O)N[C@@H]1CCN(Cc2ccccc2)C1)NO`, for which the inhibition entry in assay [1] is “inactive”.

As for `O=C(CCCC(=O)N[C@@H]1CCN(Cc2ccccc2)C1)NO`, the inhibition result in [1] is “inactive”.

On to `O=C(CCCC(=O)Nc1ccccc1CN1CC[C@H](O)C1)NO`, for which the inhibition of growth at 10 µM in assay [2] stood at 26%; in assay [3], 5%; in [4], 27%; in [5] it was 5%; in assay [6], 4%; in [7], 3%. Moreover, the inhibition of growth at 10 µM came out at 2% in assay [8], 3% in [9] and 1% in [10]. Also, the inhibition result in [1] is “Active”.

On to `O=C(CCCCCCC(=O)Nc1ccccc1)NO` [VORINOSTAT], for which the Activity in assay [12] is 75.6%; in assay [13] it was 28.4%; in assay [14], 12.9%; in assay [15], 71.6%. Besides, the outcome in [16] was Active. Besides, in [17], the IC50 turned out to be 2200 nM.
